ChEMBL document CHEMBL1121437, “Structure--antitubulin activity relationship in steganacin congeners and analogues. Inhibition of tubulin polymerization in vitro by (+/-)-isodeoxypodophyllotoxin” (J Med Chem, 1980)

What was measured:
[1] = biological target: Tubulin (Sus scrofa) (UniProt P02554+P02550); assay: (§1) Tested for the inhibition of polymerization rate of tubulin microtubule assembly.; type: functional
How it was run: (§2)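 Porcine brain tubulin (three cycles, ca. 1 mg/mL, 15% MAPs) in 0.1 M MES, 0.5 mM MgCl2, 1 mM EGTA, 1 mM GTP, pH 6.6. Compound (from 10^-2 M DMSO stock) preincubated with tubulin 1 h at 37 °C, cooled to 4 °C for 30 min, then warmed to 37 °C. Turbidity followed at 350 nm. I50 = concentration halving maximum polymerization rate.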

[2] = biological target: T1, Tubulin (Sus scrofa, UniProt P02554+P02550); assay: as §1; type: functional; how it was run: as §2
[3] = biological target: T1, Tubulin; assay: Binding affinity against tubulin using [3H]colchicine as radioligand; type: protein assay
[4] = biological target: T1, Tubulin; assay: Binding affinity against tubulin usingf [3H]-colchicine as radioligand; type: protein assay

Sequence of Tubulin (Sus scrofa) (P02550 whole entry, looked up): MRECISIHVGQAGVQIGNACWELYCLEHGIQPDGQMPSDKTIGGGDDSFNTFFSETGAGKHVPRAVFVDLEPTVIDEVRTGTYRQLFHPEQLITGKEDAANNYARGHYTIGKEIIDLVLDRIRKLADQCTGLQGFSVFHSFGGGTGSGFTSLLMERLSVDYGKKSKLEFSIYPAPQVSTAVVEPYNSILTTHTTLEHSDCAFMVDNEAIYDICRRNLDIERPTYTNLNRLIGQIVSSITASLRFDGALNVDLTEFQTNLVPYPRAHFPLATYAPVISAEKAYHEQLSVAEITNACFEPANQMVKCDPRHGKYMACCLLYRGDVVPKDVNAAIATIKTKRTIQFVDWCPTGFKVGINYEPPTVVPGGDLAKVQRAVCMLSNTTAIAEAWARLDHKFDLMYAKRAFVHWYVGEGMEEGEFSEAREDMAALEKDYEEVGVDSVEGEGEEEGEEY
Sequence of Tubulin (Sus scrofa) (P02554 whole entry, looked up): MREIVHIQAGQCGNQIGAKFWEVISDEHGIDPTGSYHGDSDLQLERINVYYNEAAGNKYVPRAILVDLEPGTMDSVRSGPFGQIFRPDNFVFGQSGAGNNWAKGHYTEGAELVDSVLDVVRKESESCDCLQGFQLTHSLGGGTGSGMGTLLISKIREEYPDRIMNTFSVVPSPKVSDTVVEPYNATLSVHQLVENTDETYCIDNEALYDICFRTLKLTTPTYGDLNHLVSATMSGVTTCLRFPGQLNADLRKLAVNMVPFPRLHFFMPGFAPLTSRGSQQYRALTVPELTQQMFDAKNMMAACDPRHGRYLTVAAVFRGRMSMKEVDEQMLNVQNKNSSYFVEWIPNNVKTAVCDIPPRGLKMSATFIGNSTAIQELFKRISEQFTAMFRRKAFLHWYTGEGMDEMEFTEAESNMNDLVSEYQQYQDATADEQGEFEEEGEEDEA

Structure (SMILES) | I20 [1] [µM] | I50 [2] [µM] | Ki [3] [µM] | I30 [1] [µM] | Ki [4] [µM]
COc1cc2c(c(OC)c1OC)-c1cc3c(cc1C[C@@H]1COC(=O)[C@H]1C2)OCO3 | 70 | 60 | 100 |  | 
COc1cc2c(c(OC)c1OC)-c1cc3c(cc1C[C@@H]1COC(=O)[C@@H]1C2)OCO3 |  | 5 | 32 | 700 | 
COc1cc2c(c(OC)c1OC)-c1cc3c(cc1C(=O)[C@@H]1COC(=O)[C@H]1C2)OCO3 (stereo in doubt; 9) |  | 110 |  |  | […]
COc1cc2c(c(OC)c1OC)-c1cc3c(cc1[C@@H](OC(C)=O)C1COC(=O)[C@H]1C2)OCO3 (stereo partly drawn) [STEGANACIN] |  | 3.5 | 10.5 |  | 
COc1cc2c(c(OC)c1OC)-c1cc3c(cc1C(=O)[C@@H]1COC(=O)[C@H]1C2)OCO3 (stereo in doubt; 5) |  | 125 | 178 |  | 
COc1cc2c(c(OC)c1OC)-c1cc3c(cc1C(=O)[C@@H]1COC(=O)[C@H]1C2)OCO3 (stereo in doubt; 13) |  | 375 |  |  | 
COc1cc(CC2CCOC2=O)c(-c2cc3c(cc2CO)OCO3)c(OC)c1OC (stereo not drawn) |  |  | 185 |  | 
COc1cc2c(c(OC)c1OC)-c1cc3c(cc1C(=O)[C@@H]1COC(=O)[C@H]1C2)OCO3 (stereo in doubt; 12) |  | 450 |  |  | 
COc1cc2c(c(OC)c1OC)-c1cc3c(cc1C(=O)[C@@H]1COC(=O)[C@H]1C2)OCO3 (stereo in doubt; 17) |  | 162 |  |  | 
COc1cc([C@@H]2c3cc4c(cc3CC3COC(=O)[C@@H]32)OCO4)cc(OC)c1OC (mixture of isomers) |  | 2.1 | 201 |  | 
